Cl transport mod = KCC2 cotransporter modulators, thallium flux, primary screen, cell-based, HEK293 KCC2, FluoZin-2 fluorescence, MLSMR | KCC2 cells, thallium flux FluoZin-2 fluorescence | B-score of Tl+ flux slope (higher = more flux/activation; lower = inhibition) at 10 µM | actives 2.2% (n = 190,000) | AID 1456, 2008;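 active means thallium flux slope and its plate-corrected score both differing from the plate sample mean at a set confidence after two filtering rounds, in either direction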;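 further: slope of fluorescence scaled to starting intensity during 10 to 20 s after thallium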
PKD1 kinase inh = inhibitors of human PKD1 kinase, biochemical, fluorescence polarization; PKD1 kinase fluorescence polarization assay; inhibition, % (concentration not given with the values); actives 0.056% (n = 200,000); in the data active means inhibition above about 50%
ROMK mod = ROMK potassium channel modulators, primary screen, cell-based, thallium flux, MLSMR library. actives 2% (n = 130,000). B-score at 10 µM. AID 1918, 2009. Tet-inducible ROMK, thallium flux fluorescence; actives lie on both sides. ATP-sensitive inward rectifier potassium channel 1 (Homo sapiens), P48048;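 active means signal ratio slope over the read window, or its plate-corrected B-score, at least 3 SD from the plate mean, either direction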;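 further: B-score of the F/F0 ratio slope over 7 to 12 s after thallium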
Rad51 HR inh = human RAD51 strand exchange inhibitors, primary screen, biochemical, fluorescence; actives 0.085% (n = 200,000); DNA repair protein RAD51 homolog 1 (Homo sapiens), Q06609; hRad51 DNA strand exchange, fluorescence dequenching; inhibition, % at 10 µM; AID 1385, 2008;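 active means inhibition above 40% at the single screening dose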;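 further: 0% = DMSO control wells and 100% = blanks with heterologous ssDNA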
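Material: hRad51 filaments on single-stranded DNA; Reagent: Donor/quencher-labelled 47-bp dsDNA substrate; Compound: 10 µM final, single point; Schedule: 37 °C 15-min filament assembly, 30-min compound preincubation, 15-min exchange; Technique: FRET fluorescence, excitation 485 nm, emission 520 nm; Benchmarks: control wells and blank wells on each plate.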
KCC2 sec1 = KCC2 modulators in sodium-free buffer, confirmation, cell-based, HEK293 KCC2, thallium flux, secondary assay. shares compounds with Cl transport mod. FluoZin2 fluorescence; stronger effect = higher value. normalised thallium flux (F/F0 slope) at 10 µM. actives 15% (n = 3,700);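 active means thallium flux slope above the same plate's solvent-only control mean plus 3 SD; inconclusive means the two replicate wells disagree; inactive means no significant difference from solvent-only control wells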
KCC2 bumet counter = thallium flux persisting under bumetanide in KCC2 cells, confirmation, counter-screen for KCC2 modulator project, cell-based, HEK293 KCC2, FluoZin2, secondary assay 3. normalized thallium flux at 10 µM. HEK293-KCC2 + bumetanide/ouabain; stronger effect = higher value. shares compounds with Cl transport mod. AID 1714, 2009. actives 49% (n = 3,700);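 active means thallium entry rate above the same plate's blocked-transporter control wells by more than 3 SD; inconclusive means the two repeat wells disagree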;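 further: raw slope of fluorescence over initial fluorescence between 10 and 20 s after thallium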
KCC2 secondary2 = KCC2 modulators without ouabain present, confirmation, cell-based, HEK293 KCC2, thallium flux, FluoZin2, secondary assay 2; AID 1715, 2009; shares compounds with Cl transport mod; actives 23% (n = 3,700); normalized thallium flux at 10 µM; thallium flux FluoZin2 fluorescence; actives lie on both sides; F/F0 rise rate, 10–20 s post-thallium;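 active means thallium flux slope more than 3 SD above or below the plate's solvent-only control mean, mostly below; inconclusive means the two repeat wells disagreed; inactive means no significant shift from solvent-only controls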;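 further: raw slope with 0.1% DMSO as baseline and bumetanide as block control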
HEK293 Tl flux = thallium flux modulation in parental HEK cells, confirmation, counter-screen for KCC2 modulator project, cell-based, counterscreen 1; shares compounds with Cl transport mod; HEK293 parental cells, thallium flux FluoZin2, ouabain; baseline-ratio fluorescence slope, 10–20 s after thallium; thallium flux rate (normalised fluorescence) at 10 µM; actives 46% (n = 3,700); AID 1716, 2009;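 active means thallium flux rate significantly above the same plate's solvent-only control wells, beyond their mean plus 3 SD; inconclusive means the two replicate wells gave conflicting results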
KCC2 ouabain = KCC2 inhibitors and activators, ouabain retest, confirmation, HEK-KCC2 cells. shares compounds with Cl transport mod. HEK293-KCC2, thallium flux FluoZin2 fluorescence; bidirectional: low = inhibitor, high = activator. raw Tl+ flux slope (below DMSO = inhibition, above = activation) at 10 µM. actives 48% (n = 3,700);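 active means thallium flux slope beyond 3 SD from same-plate DMSO control mean in most replicates, usually higher, sometimes lower; inconclusive means repeat tests gave conflicting results; inactive means no significant difference from controls in most replicates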;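 further: slope of initial-normalized fluorescence between seconds 10 and 20 after thallium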
HEK counter2 = native HEK Tl+ uptake effects, second counter-screen – HEK cells, counterscreen 2, counter-screen for KCC2 modulator project, confirmation; shares compounds with Cl transport mod; HEK293 parental, thallium flux FluoZin-2 fluorescence slope; thallium flux slope at 10 µM; actives 33% (n = 3,700); AID 1718, 2009;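 active means thallium flux slope above the same plate's solvent-control mean plus 3 SD in both duplicate wells; inconclusive means duplicate wells that disagreed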;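 further: run without ouabain in cells lacking the KCC2 cotransporter; slope of fluorescence scaled to its starting value between 10 and 20 s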
* marks the source's active call; other numbers are inactive results; ? = inconclusive; / = no result given. Only some compounds are listed: those with a hit (about 3% of all), similar ones and a draw of the others.

SMILES	Cl transport mod	PKD1 kinase inh	ROMK mod	Rad51 HR inh	KCC2 sec1	KCC2 bumet counter	KCC2 secondary2	HEK293 Tl flux	KCC2 ouabain	HEK counter2
CCN(CC)CCCOc1ccc(C)cc1Br	/	3.4	0.0421	3.6	0.00693	0.00491	0.0273	?	0.0182	0.0106
CN(Cc1ccccc1)S(=O)(=O)c1ccc(C(=O)Nc2nnc(C3CC3)o2)cc1	-0.00441	7.4	/	-5.7	/	/	/	/	/	/
O=C(Nc1nnc(C2=COCCO2)o1)c1ccc(Cl)cc1	8.51*	-6.5	/	3.4	?	0.0258*	0.0294	0.0208*	0.0325*	?
Cc1cccc(-c2n[nH]c(=S)n2/N=C/C=C/c2ccco2)c1	19.9*	/	/	-4.7	0.0057	0.0218*	0.0294	0.0178*	0.0285*	0.0158*
Fc1ccc(NC(=S)N/N=C/c2ccc(F)c(F)c2)cc1	26.6*	-1.6	0.133	-10.7	0.0162*	0.063*	0.0311	0.0223*	0.0439*	0.013*
O=C(CCN1CCN(C/C=C/c2ccccc2)CC1)Nc1ccc(Cl)cc1	0.118	6.1	/	-9.3	/	/	/	/	/	/
Cn1c(NC(=S)Nc2ccccc2)nc2ccccc21	7.44*	-8.4	1.1	0.5	?	0.0638*	0.0308	0.0229*	0.0426*	0.0142*
Cc1cccc(C(=O)N/N=C/c2cc(Br)c(Br)o2)c1	0.061	-0.7	0.403	-0.9	0.009	0.0165*	0.0325	0.00912*	?	0.0094
COc1cc(CN2CCNC(=O)C2CC(=O)N(Cc2nccn2C)C(C)C)cc(OC)c1 (stereo not drawn)	0.103	/	/	14.1	/	/	/	/	/	/
CCc1ccc(NC(=O)COC(=O)CCc2nc3cc(S(=O)(=O)N(CC)CC)ccc3n2C)cc1	-0.189	-2.5	/	-12.6	/	/	/	/	/	/
CN(C(=O)c1cccc(C#N)c1)c1nnc(-c2ccncc2)s1	/	-11.7	0.00215	4.0	/	/	/	/	/	/
CCOc1ccc(C2C(=O)N(C3CCCCC3)CC(=O)N2CC2CCCO2)cc1OC (stereo not drawn)	/	-5.4	/	/	0.0167	0.0048	0.0282	0.00724	0.0157	0.0106
CN(C1CCS(=O)(=O)C1)S(=O)(=O)c1cccc2nsnc12 (stereo not drawn)	/	-12.1	0.515	9.9	0.00596	0.00457	0.029	0.00774	0.0185	0.0108
CNc1nc(-c2ccc3c(c2)CCN3C(=O)c2ccccc2F)cs1	-4.26*	-6.3	0.266	5.2	0.009	0.00654	0.0348	0.00363	0.0188	0.0112
O=C(CSc1nnc(SCc2cccc3ccccc23)s1)c1ccc2c(c1)OCO2	/	-6.2	/	/	?	0.0281*	0.0399*	0.0339*	0.0324*	0.0353*
O=C(N/N=C/c1ccccc1)c1n[nH]c2c1CCCC2	-0.0296	-6.0	0.0143	5.4	/	/	/	/	/	/
O=C(NC(=S)Nc1nc2ccc(F)cc2s1)c1ccco1	40.7*	-2.8	0.92	10.7	?	0.128*	0.0966*	0.0917*	0.112*	0.0886*
Cc1cc2ccccn2c1C(=O)c1nc(N2CCOCC2)ncc1Cl	-3.77*	0.0	/	-3.4	0.00734	?	0.0256*	0.00739	0.0173*	0.00983
COc1ccccc1C(=O)NNC(=O)C(=O)NCc1ccccc1	22.7*	-0.5	1.11	/	0.0247*	0.0463*	0.0368	0.0285*	0.048*	0.0141*
C=CCn1c(SCC(=O)c2ccccc2)nnc1-c1ccc2c(c1)OCO2	-2.3	-4.5	-0.374	/	0.01	0.00677	0.0331	0.00748	0.0207	?
CN(c1ccccc1)S(=O)(=O)c1ccc(C(=O)Nc2nnc(-c3ccc(F)cc3)o2)cc1	17.6*	3.0	/	-1.5	0.0133*	0.0556*	0.034	?	0.0383*	0.0124
O=C(CCn1c(=O)c2ccccc2n(Cc2cccc([N+](=O)[O-])c2)c1=O)N1CCc2ccccc2C1	-3.13*	-10.7	-0.768	-10.0	0.00683	0.00466	0.0338	0.00671	0.0178*	0.0109
COc1ccc(-n2c(=O)c3ccccc3n(Cc3cccc(C)c3)c2=O)cc1OC	0.173	-2.0	1.58	2.8	/	/	/	/	/	/
Cc1ccccc1C(=O)NC1CCN(C(=O)Nc2ccccc2Cl)CC1	-0.635	2.5	0.361	-1.6	/	/	/	/	/	/
O=S1(=O)CCN2C(=N1)Sc1c2ccc2c1CCCC2	7.72*	-8.7	/	-1.6	0.00975	0.00526	0.0326	0.00721	0.0223	0.0101
SMILES	Cl transport mod	PKD1 kinase inh	ROMK mod	Rad51 HR inh	KCC2 sec1	KCC2 bumet counter	KCC2 secondary2	HEK293 Tl flux	KCC2 ouabain	HEK counter2
COc1ccc(C(=O)NC(=S)NNC(=O)COc2ccccc2)cc1	35.4*	-3.1	1.14	1.9	0.0226*	0.0721*	?	0.0359*	0.0509*	0.0207*
c1ccc(N2CCN(c3ccccc3)C2c2cccs2)cc1	-5.46*	2.4	/	-26.2	0.0091	0.00517	0.029	0.00756	0.0219	0.0106
COc1cccc(CC2(CO)CCCN(Cc3cc(F)ccc3-n3cccn3)C2)c1 (stereo not drawn)	0.211	4.5	0.163	-28.9	/	/	/	/	/	/
COc1ccc(S(=O)(=O)N(C)CC(=O)O)c2ccccc12	3.02*	-13.4	1.84	-1.6	0.00661	0.0048	0.0295	0.00802	0.0185	0.0115
COc1ccc(-c2cc(C(F)(F)F)c(C#N)c(SCC(=O)Nc3ccc(C)cc3)n2)cc1	-0.0182	1.6	0.00192	-0.5	/	/	/	/	/	/
CCOC(=O)c1c(NC(=O)c2ccoc2C)sc(C(=O)N(C)C)c1C	/	2.1	0.708	-5.8	/	/	/	/	/	/
Fc1ccc(-n2c(-c3ccc4ccccc4n3)n[nH]c2=S)cc1	6.63*	-0.4	0.699	11.1	?	0.0224*	0.0324	0.0178*	0.0272*	0.0183*
CNc1nc(-c2ccc3c(c2)CCN3C(=O)c2ccccc2F)c(C)s1	-0.15	-1.5	-0.178	16.8	/	/	/	/	/	/
CCN(Cc1ccccc1)C(=O)CS(=O)(=O)c1ccccc1	-0.34	-3.4	/	0.8	/	/	/	/	/	/
CNS(=O)(=O)c1cccc2nsnc12	0.135	-11.9	1.3	-5.2	0.00877	?	0.0311	0.008	0.0214	0.0107
Cc1nc(CNC(=O)CC2C(=O)NCCN2Cc2cccc(Oc3ccccc3)c2)cs1 (stereo not drawn)	/	2.9	0.545	/	/	/	/	/	/	/

High-throughput results (PubChem)
